Hits are enriched below; roughly 2.3% of the tested compounds scored in any of these assays.
TRPC6 act: activators of mouse TRPC6 channel. HEK293-TRPC6 membrane potential dye fluorescence; hits give high values. B-score at 10 µM. actives 0.13% (n = 310,000). AID 2550;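 active = B-score of the integrated fluorescence ratio above library mean plus 3 SD, and starting fluorescence ratio within library mean plus 5 SD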;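 also: higher score means more depolarization so channel activation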
Target sequence (Q61143 whole entry, looked up): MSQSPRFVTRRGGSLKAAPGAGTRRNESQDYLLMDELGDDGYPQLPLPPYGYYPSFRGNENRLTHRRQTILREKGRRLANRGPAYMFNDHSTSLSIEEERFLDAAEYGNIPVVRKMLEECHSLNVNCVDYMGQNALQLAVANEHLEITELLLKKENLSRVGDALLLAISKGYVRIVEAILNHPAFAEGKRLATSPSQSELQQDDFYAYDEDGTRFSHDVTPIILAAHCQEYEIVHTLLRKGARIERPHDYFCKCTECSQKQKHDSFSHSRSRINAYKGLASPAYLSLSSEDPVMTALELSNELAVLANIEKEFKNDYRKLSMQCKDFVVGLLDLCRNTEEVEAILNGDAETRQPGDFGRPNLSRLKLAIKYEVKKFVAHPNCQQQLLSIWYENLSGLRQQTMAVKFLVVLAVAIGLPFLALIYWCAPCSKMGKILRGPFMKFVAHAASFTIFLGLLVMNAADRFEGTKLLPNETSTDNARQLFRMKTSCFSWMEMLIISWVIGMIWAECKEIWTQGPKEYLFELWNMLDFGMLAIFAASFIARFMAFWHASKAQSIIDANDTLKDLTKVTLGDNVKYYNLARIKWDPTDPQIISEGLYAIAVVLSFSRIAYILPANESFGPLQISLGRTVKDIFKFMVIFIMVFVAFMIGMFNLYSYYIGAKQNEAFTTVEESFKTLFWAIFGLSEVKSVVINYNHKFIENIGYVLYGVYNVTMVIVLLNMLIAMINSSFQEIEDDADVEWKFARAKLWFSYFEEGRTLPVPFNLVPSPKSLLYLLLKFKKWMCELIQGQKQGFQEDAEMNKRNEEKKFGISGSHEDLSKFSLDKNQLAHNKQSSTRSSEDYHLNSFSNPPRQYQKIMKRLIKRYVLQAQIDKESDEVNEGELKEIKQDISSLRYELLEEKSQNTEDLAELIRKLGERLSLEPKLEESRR
TRPC4 agonist: activators of mouse TRPC4 channel; AID 2237; actives 0.49% (n = 310,000); B-score at 10 µM; Q9QUQ5; HEK293 TRPC4beta/mu-opioid, Fluo4 calcium fluorescence; hits give high values;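 active = B-score above 5 SD of library B-scores, and initial fluorescence ratio not above library mean plus 5 SD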;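 also: positive B-score marks a calcium rise read as TRPC4 activation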
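Material: TRPC4beta and mu-opioid receptor HEK293 stable cells | Incubation: 45 min room-temperature Fluo4 loading, 110 s read | Detection: Kinetic Fluo4 calcium fluorescence | Measure: Integrated baseline-normalised fluorescence ratio, converted to per-well B score | Benchmarks: Low control buffer alone, high control maximal DAMGO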
TRPC6 inh: blocks the mouse TRPC6 cation channel. HEK293-TRPC6, membrane potential dye, ACh-evoked depolarization; hits give low values. B-score at 10 µM. actives 1.1% (n = 310,000). AID 2553;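 active = B-score under library mean minus 3 SD, initial fluorescence not abnormally high, positive integrated signal ratio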;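 also: B-score derived from integrated fluorescence ratio over the kinetic read; more negative B-score means stronger inhibition of depolarization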
TRPC4 PAM: allosterically enhances the mouse TRPC4 cation channel | AID 2227 | B-score at 10 µM | Q9QUQ5 | actives 0.42% (n = 310,000) | HEK293 TRPC4beta/mu-opioid, DAMGO EC20, Fluo-4 Ca2+ flux; hits give high values;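 active = B-score of calcium response area above 5 SD of library B-scores, with initial fluorescence ratio within 5 SD of library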;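 also: B-score of integrated fluorescence ratio over time as area under calcium response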
TRPC4 inh: TRPC4 (mouse) channel inhibition | HEK293 TRPC4beta/mu-opioid, DAMGO-evoked Fluo4 calcium flux; hits give low values | B-score at 10 µM | actives 0.39% (n = 300,000) | AID 2247;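 active = B-score over 3 SD under the library average, no early fluorescence shift, positive overall ratio signal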
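Assay system: TRPC4beta/mu-opioid receptor HEK293 cell line; compound dosing: single concentration per test compound; detection: Fluo4 Ca2+ flux fluorescence; evaluation: per-well B score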
TRPC4 spec 2: second selectivity test of TRPC6 inhibitors: effect on mouse TRPC4. shares compounds with TRPC6 inh. HEK293 TRPC4/MOR, membrane potential dye fluorescence; channel activated by saturating DAMGO dose. inhibition, % at 10 µM. actives 42% (n = 920). AID 2776;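 active = compounds whose fluorescence signal differed from control wells by over 3 SD, either direction, in both duplicate plates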
TRPC4 spec: tests whether TRPC6 inhibitors also affect mouse TRPC4. shares compounds with TRPC6 inh. HEK293 TRPC4/mu-opioid, membrane potential fluorescence. activity change, negative = inhibition, % at 10 µM. actives 61% (n = 920);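 active = rise or fall in signal beyond 3 SD of buffer-only wells in both replicate plates, either sign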;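 also: integrated kinetic ratio of fluorescence range over baseline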
HEK293 MPD ctr 2-1: second counter-screen for TRPC6 inhibitors: parental HEK293 cells; signal change vs control, % at 10 µM; parental HEK293 membrane potential dye fluorescence; maximal acetylcholine challenge after compound addition; shares compounds with TRPC6 inh; actives 31% (n = 920); AID 2779;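 active = membrane potential signal moving either way by over 3 SD of the maximum-effect control, in both duplicate plates, meaning non-specific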
HEK293 MPD ctr-1: counter-screen for TRPC6 inhibitors: effect in parental HEK293 cells. shares compounds with TRPC6 inh. parental HEK293 membrane potential dye fluorescence. membrane potential signal change, % at 10 µM. actives 60% (n = 920). AID 2780;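 active = membrane potential signal shifting up or down by more than 3 SD of buffer-only wells, on both duplicate plates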
HEK293 MPD ctr-2: checks TRPC6 modulator effects in parental HEK293 cells; shares compounds with TRPC6 inh; membrane potential dye fluorescence; membrane potential signal change, % at 10 µM; actives 51% (n = 2,400);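 active = membrane potential signal moves up or down beyond 5 SD from buffer-only wells, on both duplicate plates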
HEK293 MPD ctr 2-2: second check of TRPC6 modulator effects in parental HEK293 cells; membrane potential dye fluorescence; after compound, maximal acetylcholine stimulation; AID 488926; shares compounds with TRPC6 inh; actives 14% (n = 2,400); inhibition, % at 10 µM;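 active = membrane potential signal drops by more than 5 SD from the mean control signal, in both duplicate plates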;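 also: plate controls were acetylcholine ECmax control wells for no effect and buffer only wells for full effect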
TRPC4 ctr mod: mouse TRPC4 off-target activity of TRPC6 modulators; shares compounds with TRPC6 inh; HEK293 TRPC4/mu-opioid, membrane potential fluorescence; percent change from control (negative = decrease, positive = increase), % at 10 µM; actives 69% (n = 2,400); AID 488927;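 active = membrane potential signal moved up or down beyond 5 SD of buffer control wells, in both duplicate plates, actives on both sides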;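 also: plate controls were assay buffer wells for no effect and DAMGO maximal-effect wells for full effect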
TRPC4 ctr inh 2: mouse TRPC4 off-target activity of TRPC6 modulators, second screen. HEK293 TRPC4/mu-opioid, membrane potential dye fluorescence; stimulated with maximal-effect DAMGO. inhibition, % at 10 µM. AID 488928. shares compounds with TRPC6 inh. actives 55% (n = 2,400);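 active = drop in membrane potential signal beyond 5 SD of the control wells in both duplicate plates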;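 also: TRPC4 counter screen for TRPC6 hits run under conditions tuned for TRPC6 not TRPC4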
TRPC6 inh conf: mouse TRPC6 inhibitor confirmation. shares compounds with TRPC6 inh. HEK293-TRPC6, membrane potential dye, ACh-evoked depolarization. inhibition, % at 10 µM. actives 43% (n = 3,300);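 active = fluorescence ratio falls more than 5 SD below the full-stimulation control mean, in both duplicate runs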;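 also: integrated fluorescence ratio of peak minus minimum over baseline after agonist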
TRPC6 act confirm: confirmation of mouse TRPC6 activators; activation, % at 10 µM; HEK293-TRPC6 membrane potential dye fluorescence, FDSS; actives 11% (n = 2,800); shares compounds with TRPC6 inh; AID 488961;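 active = ratio signal rise beyond 5 SD above unstimulated control wells' mean, seen in both duplicate runs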;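 also: plate controls were buffer EC0 wells for no effect and acetylcholine ECmax response for full effect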
* = called active by the depositor; i = inactive; · = not tested or not shown.

SMILES | TRPC6 act | TRPC4 agonist | TRPC6 inh | TRPC4 PAM | TRPC4 inh | HEK293 MPD ctr-2 | HEK293 MPD ctr 2-2 | TRPC4 ctr mod | TRPC4 ctr inh 2 | TRPC6 inh conf | TRPC6 act confirm | others
CN(C)CCCN(C(=O)c1ccco1)c1nc2c(F)cc(F)cc2s1 | i | i | -7.1* | i | i | -158%* | i | -34%* | 82%* | 52%* | i
N=c1c2c3c(sc2ncn1CCN1CCOCC1)CCCCC3 | i | i | i | i | i | · | · | · | · | · | ·
Cn1c(=O)[nH]c(=O)c2c1nc(N1CCCCCC1)n2CCN1CCCCCC1 | i | i | -6.6* | i | i | · | · | · | · | i | i | TRPC4 spec 2=54%*;TRPC4 spec=-11%*;HEK293 MPD ctr 2-1=i;HEK293 MPD ctr-1=-218%*
Cc1c(OCC(=O)N2C[C@H]3C[C@@H](C2)c2cccc(=O)n2C3)ccc2c3c(c(=O)oc12)CCCC3 | i | i | -7* | i | i | · | · | · | · | 77%* | · | TRPC4 spec 2=i;TRPC4 spec=5.1%*;HEK293 MPD ctr 2-1=17%*;HEK293 MPD ctr-1=5.9%*
NC(=O)CC(NC(=O)Cc1ccc(Br)cc1)c1ccc(NC2CCN(Cc3ccccc3)CC2)c([N+](=O)[O-])c1 (configuration not stated) | i | i | i | i | i | · | · | · | · | · | ·
O=C(Nc1ccc2oc(=O)ccc2c1)c1cccnc1 | i | i | -6.3* | i | i | -180%* | i | -31%* | i | i | i
Cc1cc(C)n(-c2nc(NCCCN(C)C)c3c4c(sc3n2)CCCC4)n1 | i | i | -7.1* | i | i | · | · | · | · | 57%* | i | TRPC4 spec 2=66%*;TRPC4 spec=i;HEK293 MPD ctr 2-1=i;HEK293 MPD ctr-1=i
Cc1c(C(=O)OCCN2CCCCC2)oc2ccccc12 | i | i | -8.6* | i | i | · | · | · | · | i | · | TRPC4 spec 2=i;TRPC4 spec=10%*;HEK293 MPD ctr 2-1=i;HEK293 MPD ctr-1=15%*
CC(C)Cn1cnc2c1c(=O)n(CC(=O)NC(=O)NC(C)(C)C)c(=O)n2Cc1ccccc1 | i | i | i | i | i | · | · | · | · | · | ·
OC1CCN(Cc2cccc3ccccc23)CC1 | i | i | i | i | i | · | · | · | · | · | ·
COCCCn1c(=NC(C)=O)c(C#N)cc2c(=O)n3cccc(C)c3nc21 | i | i | -6* | i | i | -140%* | i | -42%* | 28%* | i | i
O=C(COc1ccccc1)NCC(c1ccco1)N1CCN(c2ccccc2F)CC1 (configuration not stated) | i | i | -5.9* | i | i | 141%* | i | 32%* | 46%* | 64%* | ·
CC(=O)NC(CC(=O)Nc1nc(C)cs1)c1ccccc1 (configuration not stated) | i | i | i | i | i | · | · | · | · | · | ·
Cc1cc(Br)ccc1OCCCCNC(C)(C)C | i | i | i | i | i | · | · | · | · | · | ·
Cc1oc(-c2ccc(Cl)cc2)nc1CN1CCCC(C(=O)NCc2ccccn2)C1 (configuration not stated) | 16* | i | -5.8* | i | i | 160%* | i | 18%* | 72%* | 64%* | 144%*
Cc1ccc(-n2ncc(C(=O)N3CCN(C(=O)c4ccco4)CC3)c2C2CCN(C(=O)OC(C)(C)C)CC2)cc1C | i | i | -5.6* | i | i | i | i | i | i | i | ·
CN1C=C/C(=C\c2cc[n+](C)c3ccccc23)c2ccccc21 | i | i | -5.8* | i | i | -265%* | i | -27%* | 32%* | i | i
O=[N+]([O-])c1ccc(NC(=S)N/C(=N/CS(=O)(=O)c2ccccc2)c2ccccc2)cc1 | i | i | i | i | i | · | · | · | · | · | ·
Cc1cc(N2CCOCC2)nc2ccc(NC(=S)NCCC(C)C)cc12 | i | i | i | i | i | · | · | · | · | · | ·
COc1ccc(CC(=O)Nc2cccc(/C(C)=N/NC(=O)C3(C)CC3(Br)Br)c2)cc1 (configuration not stated) | i | i | i | i | i | · | · | · | · | · | ·
O=C(Cc1c(F)cccc1Cl)Nc1ccc(S(=O)(=O)Nc2nccs2)cc1 | i | i | i | i | i | · | · | · | · | · | ·
N#C/C(=C/c1ccc(N2CCCCC2)o1)C(=O)Nc1ccc2ccccc2c1 | 80* | i | i | i | i | 844%* | i | 233%* | i | i | 274%*
CCCN(CC(=O)Nc1ccc(F)c(F)c1F)C(=O)c1cc([N+](=O)[O-])ccc1N1CCOCC1 | i | i | i | i | i | · | · | · | · | · | ·
Cc1ccc2cc(CN(CCN3CCCC3)C(=O)Nc3ccc(F)cc3)c(=O)[nH]c2c1C | i | i | i | i | i | · | · | · | · | · | ·
O=[N+]([O-])c1ccc(CN2CCOCCOCCN(Cc3ccc([N+](=O)[O-])cc3)CCOCC2)cc1 | i | i | -5.5* | i | i | i | i | -12%* | 74%* | 46%* | i
COC(=O)c1ccc(NC(=O)Cn2nc(-c3ccncc3)nc2SCC(=O)Nc2nccs2)cc1 | i | i | i | i | i | · | · | · | · | · | ·
Cc1ccc(SCCC(=O)NCC2CCCO2)cc1 (configuration not stated) | i | i | i | i | i | · | · | · | · | · | ·

Source: PubChem BioAssay (Johns Hopkins Ion Channel Center)
